From ChEMBL document CHEMBL1641576, “Development of a new class of benzoylpyrrole-based PPARα/γ activators” (Bioorg Med Chem Lett, 2011)
Calls of active or inactive are those of the source. The calls are words filed in the database; no cut-off is given here.

Experiments:
[1] = target: T1, Peroxisome proliferator-activated receptor alpha (Homo sapiens) (UniProt Q07869); assay: Agonist activity at human PPARalpha ligand binding domain expressed in COS-1 cells co-transfected with Gal4 at 10 uM by luciferase reporter gene assay relative to control; assay type: cell-based
T1 sequence (whole entry): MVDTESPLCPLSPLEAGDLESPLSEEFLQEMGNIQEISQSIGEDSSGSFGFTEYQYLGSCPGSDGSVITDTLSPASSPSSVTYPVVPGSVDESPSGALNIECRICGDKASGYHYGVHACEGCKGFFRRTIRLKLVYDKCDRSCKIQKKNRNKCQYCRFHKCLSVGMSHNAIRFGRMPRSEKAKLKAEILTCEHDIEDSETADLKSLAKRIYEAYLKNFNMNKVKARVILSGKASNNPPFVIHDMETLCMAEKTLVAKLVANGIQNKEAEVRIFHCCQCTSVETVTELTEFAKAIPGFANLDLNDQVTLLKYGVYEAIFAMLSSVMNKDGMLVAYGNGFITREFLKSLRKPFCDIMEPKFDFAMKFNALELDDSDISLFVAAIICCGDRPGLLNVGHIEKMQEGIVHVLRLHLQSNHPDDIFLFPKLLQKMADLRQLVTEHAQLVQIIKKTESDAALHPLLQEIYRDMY
Method in brief: (§1)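 COS-1 cells were seeded at 5 × 10⁴ cells/well and grown about 24 h at 37 °C under 5% CO₂ in DMEM with 10% charcoal-treated FCS. They were lipofected with a GAL4–PPAR ligand-binding-domain fusion plasmid plus a GAL4-responsive luciferase reporter. Medium was replaced at 4 h with medium containing compound; no-drug controls received 0.1% DMSO final. Cells were lysed after 24 h and luciferase was read. Results are reported as fold induction and EC50.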

[2] = target: T2, Peroxisome proliferator-activated receptor alpha (Homo sapiens, UniProt Q07869); assay: Agonist activity at human PPARalpha ligand binding domain expressed in COS-1 cells co-transfected with Gal4 by luciferase reporter gene assay; assay type: cell-based; method in brief: as §1
T2 sequence (Q07869 whole entry): T1 sequence (whole entry)

[3] = target: T1, Peroxisome proliferator-activated receptor alpha (Homo sapiens); assay: Agonist activity at human PPARalpha ligand binding domain expressed in COS-1 cells co-transfected with Gal4 by luciferase reporter gene assay relative to fenofibric acid; assay type: cell-based
[4] = target: T3, Peroxisome proliferator-activated receptor gamma (Homo sapiens, UniProt P37231); assay: Agonist activity at human PPARgamma ligand binding domain expressed in COS-1 cells co-transfected with Gal4 by luciferase reporter gene assay; assay type: cell-based
T3 sequence (P37231 whole entry): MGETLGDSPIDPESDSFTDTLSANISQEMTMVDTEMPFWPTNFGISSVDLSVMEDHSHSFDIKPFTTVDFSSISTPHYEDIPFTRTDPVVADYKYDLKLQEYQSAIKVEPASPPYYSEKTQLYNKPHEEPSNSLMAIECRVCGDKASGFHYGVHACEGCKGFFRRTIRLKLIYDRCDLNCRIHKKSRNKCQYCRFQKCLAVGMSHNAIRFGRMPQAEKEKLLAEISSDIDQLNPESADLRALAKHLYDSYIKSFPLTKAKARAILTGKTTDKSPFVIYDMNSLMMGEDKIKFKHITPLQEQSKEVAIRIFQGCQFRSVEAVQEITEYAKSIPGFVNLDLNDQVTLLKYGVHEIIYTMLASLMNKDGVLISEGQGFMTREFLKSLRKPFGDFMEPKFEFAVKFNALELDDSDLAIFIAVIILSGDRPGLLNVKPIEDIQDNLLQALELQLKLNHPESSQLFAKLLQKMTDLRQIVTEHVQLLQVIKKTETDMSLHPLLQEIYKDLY

[5] = target: T4, Peroxisome proliferator-activated receptor gamma (Homo sapiens) (UniProt P37231); assay: Agonist activity at human PPARgamma ligand binding domain expressed in COS-1 cells co-transfected with Gal4 by luciferase reporter gene assay relative to pioglitazone; assay type: cell-based
T4 sequence (whole entry): T3 sequence (P37231 whole entry)

[6] = species on record: Homo sapiens; assay: Selectivity ratio, ratio of EC50 for human PPARalpha ligand binding domain to EC50 for human PPARgamma ligand binding domain
[7] = test system: Mus musculus; assay: Antidiabetic activity in db/db mouse assessed as reduction of blood glucose level at 41 mg/kg administered with chow diet ad for 14 days; assay type: functional, organism-based; set-up: dose 41 mg/kg
Method in brief: (§2)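 […] male db/db mice were randomised into four groups and dosed for 14 days through drug admixed in rodent chow; controls received plain chow. Blood glucose, body weight and food intake were monitored. Values are means of 6 animals/group, compared with vehicle by Dunnett's or Student's test.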

[8] = test system: Mus musculus; assay: Toxicity in db/db mouse assessed as increase of body weight at 41 mg/kg administered with chow diet ad for 14 days; assay type: organism-based; set-up: dose 41 mg/kg; settings: in vivo, po, 336 h; method in brief: as §2
[9] = test system: Mus musculus; assay: Toxicity in db/db mouse assessed as effect on food intake at 41 mg/kg administered with chow diet ad for 14 days; assay type: organism-based; set-up: dose 41 mg/kg; settings: in vivo, po, 336 h; method in brief: as §2
[10] = target: T5, Peroxisome proliferator-activated receptor alpha (Mus musculus, UniProt P23204); assay: Agonist activity at mouse PPARalpha ligand binding domain expressed in COS-1 cells co-transfected with Gal4 by luciferase reporter gene assay; assay type: cell-based; method in brief: as §1
T5 sequence (P23204 whole entry): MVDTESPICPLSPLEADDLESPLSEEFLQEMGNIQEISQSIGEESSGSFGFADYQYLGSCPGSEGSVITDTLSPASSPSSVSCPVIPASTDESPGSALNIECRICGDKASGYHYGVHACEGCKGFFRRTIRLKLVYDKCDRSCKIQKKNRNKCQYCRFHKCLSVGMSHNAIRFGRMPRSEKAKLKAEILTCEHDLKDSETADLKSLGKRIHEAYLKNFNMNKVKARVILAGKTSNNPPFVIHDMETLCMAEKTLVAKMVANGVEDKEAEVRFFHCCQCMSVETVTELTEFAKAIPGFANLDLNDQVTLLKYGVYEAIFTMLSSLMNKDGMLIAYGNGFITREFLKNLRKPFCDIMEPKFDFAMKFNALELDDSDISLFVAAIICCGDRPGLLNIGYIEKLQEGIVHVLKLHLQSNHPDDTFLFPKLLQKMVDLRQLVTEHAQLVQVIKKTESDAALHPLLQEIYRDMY

[11] = AUC in rat at 10 mg/kg, po; assay type: ADME, organism-based; set-up: dose 10 mg/kg, route oral; settings: plasma
Method in brief: (§3)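 Single oral dose of the sodium salt given to rats. Plasma profile used to derive AUC, Cmax, Tmax and bioavailability.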

[12] = AUC in rat at 1 mg/kg, iv; assay type: ADME, organism-based; set-up: dose 1 mg/kg, route intravenous; settings: plasma
Method in brief: (§4)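 Single intravenous dose of the sodium salt given to rats. Plasma concentrations followed to derive AUC, half-life, plasma clearance and steady-state distribution volume.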

[13] = Cmax in rat at 10 mg/kg, po; assay type: ADME, organism-based; set-up: dose 10 mg/kg, route oral; settings: in vivo; method in brief: as §3
[14] = Tmax in rat at 10 mg/kg, po; assay type: ADME, organism-based; set-up: dose 10 mg/kg, route oral; settings: in vivo; method in brief: as §3
[15] = Half life in rat at 1 mg/kg, iv; assay type: ADME, organism-based; set-up: dose 1 mg/kg, route intravenous; settings: in vivo; method in brief: as §4
[16] = Clearance in rat at 1 mg/kg, iv; assay type: ADME, organism-based; set-up: dose 1 mg/kg, route intravenous; settings: in vivo; method in brief: as §4
[17] = Volume of distribution at steady state in rat at 1 mg/kg, iv; assay type: ADME, organism-based; set-up: dose 1 mg/kg, route intravenous; settings: in vivo, read-out: Vdss; method in brief: as §4
[18] = Oral bioavailability in rat at 10 mg/kg; assay type: ADME, organism-based; settings: in vivo; method in brief: as §3
[19] = test system: Mus musculus; assay: Toxicity in db/db mouse assessed as increase of body weight at 15 mg/kg administered with chow diet ad for 14 days; assay type: organism-based; set-up: dose 15 mg/kg; settings: in vivo, po, 336 h; method in brief: as §2
[20] = test system: Mus musculus; assay: Toxicity in db/db mouse assessed as increase of body weight at 141 mg/kg administered with chow diet ad for 14 days; assay type: organism-based; set-up: dose 141 mg/kg; settings: in vivo, po, 336 h; method in brief: as §2
[21] = test system: Mus musculus; assay: Toxicity in db/db mouse assessed as effect on food intake at 15 mg/kg administered with chow diet ad for 14 days; assay type: organism-based; set-up: dose 15 mg/kg; settings: in vivo, po, 336 h; method in brief: as §2
[22] = test system: Mus musculus; assay: Toxicity in db/db mouse assessed as effect on food intake at 141 mg/kg administered with chow diet ad for 14 days; assay type: organism-based; set-up: dose 141 mg/kg; settings: in vivo, po, 336 h; method in brief: as §2
[23] = target: T6, Peroxisome proliferator-activated receptor alpha (Mus musculus) (UniProt P23204); assay: Agonist activity at mouse PPARalpha ligand binding domain expressed in COS-1 cells co-transfected with Gal4 by luciferase reporter gene assay relative to fenofibric acid; assay type: cell-based
T6 sequence (whole entry): T5 sequence (P23204 whole entry)

[24] = test system: Mus musculus; assay: Antidiabetic activity in db/db mouse assessed as reduction of blood glucose level at 141 mg/kg administered with chow diet ad for 14 days; assay type: functional, organism-based; set-up: dose 141 mg/kg; method in brief: as §2

SMILES: COc1ccc(C(=O)c2cccn2C/C=C/c2cccc(OCC(=O)O)c2)cc1
- fold change (FC) [1]: 5.8
- EC50 [2]: 3.7 µM
- Emax [3]: 42%
- EC50 [4]: 1.9 µM
- Emax [5]: 16%
- Ratio EC50 [6]: 1.9

SMILES: COc1cccc(C(=O)c2cccn2C/C=C/c2cccc(OCC(=O)O)c2)c1
- fold change (FC) [1]: 1.4

SMILES: CCc1ccc(CCOc2ccc(CC3SC(=O)NC3=O)cc2)nc1 (stereo unspecified) [PIOGLITAZONE]
- Activity [7]: Active
- Activity [8]: Toxic
- Activity [9]: Toxic

SMILES: CC(C)(Oc1ccc(C(=O)c2ccc(Cl)cc2)cc1)C(=O)O [FENOFIBRIC ACID]
- fold change (FC) [1]: 5.6
- EC50 [2]: 12 µM

SMILES: COc1ccc(C(=O)c2cccn2C/C=C/c2ccc(OCC(=O)O)cc2)cc1
- fold change (FC) [1]: 3.5

SMILES: Cc1cccc(C(=O)c2cccn2C/C=C/c2cccc(OCC(=O)O)c2)c1
- fold change (FC) [1]: 1.9

SMILES: Cc1ccc(C(=O)c2cccn2C/C=C/c2cccc(OCC(=O)O)c2)cc1 [listing 1 of 2 here]
- EC50 [2]: 1.8 µM
- EC50 [4]: 1.2 µM
- EC50 [10]: 4.9 µM

SMILES: COc1ccc(C(=O)c2cccn2C/C=C/c2ccccc2CC(=O)O)cc1
- fold change (FC) [1]: 1

SMILES: COc1ccc(C(=O)c2cc(C)cn2C/C=C/c2ccc(Cl)cc2C(=O)NS(C)(=O)=O)cc1
- fold change (FC) [1]: 0.9
- EC50 [2]: > 90 µM
- EC50 [4]: 12 µM
- Emax [5]: 19%
- Ratio EC50 [6]: > 7.5

SMILES: Cc1ccc(C(=O)c2cccn2C/C=C/c2cccc(OCC(=O)[O-])c2)cc1.[Na+]
- AUC [11]: 59000 ng·h/mL
- AUC [12]: 14000 ng·h/mL
- Cmax [13]: 4300 ng/mL
- Tmax [14]: 4 h
- half-life [15]: 3.2 h
- clearance [16]: 1.2 mL/min/kg
- Vd [17]: 0.3 L/kg
- bioavailability [18]: 42%
- Activity [19]: Non-toxic
- Activity [20]: Non-toxic
- Activity [21]: Non-toxic
- Activity [22]: Non-toxic

SMILES: Cc1ccc(C(=O)c2cccn2C/C=C/c2cccc(OCC(=O)O)c2)cc1 [listing 2 of 2 here]
- fold change (FC) [1]: 5.2
- Emax [3]: 37%
- Emax [5]: 17%
- Ratio EC50 [6]: 1.5
- Emax [23]: 25%
- Activity [24]: Active

SMILES: Cc1ccccc1C(=O)c1cccn1C/C=C/c1cccc(OCC(=O)O)c1
- fold change (FC) [1]: 1.1

SMILES: COc1ccc(C(=O)c2cccn2C/C=C/c2ccc(CC(=O)O)cc2)cc1
- fold change (FC) [1]: 0.8

SMILES: COc1ccccc1C(=O)c1cccn1C/C=C/c1cccc(OCC(=O)O)c1
- fold change (FC) [1]: 0.9

SMILES: COc1ccc(C(=O)c2cccn2C/C=C/c2ccccc2OCC(=O)O)cc1
- fold change (FC) [1]: 0.8

SMILES: COc1ccc(C(=O)c2cccn2C/C=C/c2cccc(CC(=O)O)c2)cc1
- fold change (FC) [1]: 1.6
- EC50 [2]: 21 µM
- Emax [3]: 43%
- EC50 [4]: 2 µM
- Emax [5]: 37%
- Ratio EC50 [6]: 11
